Published values gathered from unrelated publications.
Lines come from different studies, so protocols differ.
Observed: metabolic stability

Structure (SMILES)	species	sample	concentration	half-life
O=c1ccc2cc(O)ccc2o1	mouse	liver microsomes	20 µM	8.22 min
O=C(O)Cc1ccccc1Nc1c(Cl)cccc1Cl	mouse	liver microsomes	–	60.8 min
CC(C)Oc1ccc(S(=O)(=O)c2ccc(Oc3cc(OCC(N)=O)c(C(=O)C(Cl)Cl)cc3[N+](=O)[O-])cc2)cc1	mouse	liver microsomes	20 µM	7.2 min
O=C1CCC(N2Cc3cc(Nc4noc5cc(F)ccc45)ccc3C2=O)C(=O)N1 (centres unmarked)	CD-1 mouse	hepatocytes	–	> 216 min
CCOc1ccc2ccc(=O)oc2c1	male CD-1 mouse	hepatocytes	1 µM	< 15 min
CC1(CN)CCN(c2cnc3c(Sc4ccncc4Cl)n[nH]c3n2)CC1	mouse	liver microsomes	–	630 min
O=C(c1ccc(F)cc1)C1CCN(CCn2c(=O)[nH]c3ccccc3c2=O)CC1	mouse	liver microsomes	–	22.8 min
O=c1ccc2ccc(O)cc2o1	mouse	liver microsomes	–	2 min
